Results gathered from unrelated publications.
Protocols differ between the studies behind these lines.
Target: Ephrin type-B receptor 4 (EPHB4, Homo sapiens, UniProt P54760)
Sequence (P54760 16-987, as in one of the studies): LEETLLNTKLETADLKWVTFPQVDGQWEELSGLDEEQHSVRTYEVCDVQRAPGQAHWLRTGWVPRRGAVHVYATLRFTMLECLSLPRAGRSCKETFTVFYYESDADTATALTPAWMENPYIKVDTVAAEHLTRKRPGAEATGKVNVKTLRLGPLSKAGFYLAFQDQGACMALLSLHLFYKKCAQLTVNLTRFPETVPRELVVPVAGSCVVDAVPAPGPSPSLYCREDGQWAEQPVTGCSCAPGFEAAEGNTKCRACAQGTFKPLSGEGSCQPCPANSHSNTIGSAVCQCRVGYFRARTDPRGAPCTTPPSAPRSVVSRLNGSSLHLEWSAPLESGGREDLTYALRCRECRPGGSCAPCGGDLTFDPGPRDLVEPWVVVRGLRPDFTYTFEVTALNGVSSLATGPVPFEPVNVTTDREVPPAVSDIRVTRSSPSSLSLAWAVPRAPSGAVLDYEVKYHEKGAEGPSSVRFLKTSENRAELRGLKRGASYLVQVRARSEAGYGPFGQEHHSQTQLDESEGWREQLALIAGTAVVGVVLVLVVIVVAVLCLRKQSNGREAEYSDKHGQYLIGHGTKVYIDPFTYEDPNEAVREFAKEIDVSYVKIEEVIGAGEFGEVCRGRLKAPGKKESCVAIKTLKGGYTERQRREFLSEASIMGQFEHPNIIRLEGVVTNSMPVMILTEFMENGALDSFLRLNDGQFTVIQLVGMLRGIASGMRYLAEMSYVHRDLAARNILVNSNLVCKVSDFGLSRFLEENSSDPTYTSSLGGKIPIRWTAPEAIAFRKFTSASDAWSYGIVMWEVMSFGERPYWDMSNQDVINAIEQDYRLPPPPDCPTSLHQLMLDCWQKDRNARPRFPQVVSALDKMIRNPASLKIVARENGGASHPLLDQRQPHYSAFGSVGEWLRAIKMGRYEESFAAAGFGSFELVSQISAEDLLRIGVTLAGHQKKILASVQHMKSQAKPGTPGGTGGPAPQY

Nc1cnc(N2CCc3cc(S(=O)(=O)Nc4c(F)cc(Cl)cc4F)cc(N4CCCC4=O)c32)nc1  remaining binding (cell-free assay, competition with immobilised ligand; 1 µM): 100%
COc1cc(Nc2cnc(C#N)c(O[C@H](C)CN(C)C)n2)ncc1-c1cnn(C)c1  remaining activity (enzyme activity, inhibitor, radiometric; 1 µM): 96%
Cc1cc(NC(=O)c2cccc3cc(-c4cccc5[nH]nc(N)c45)ccc23)ccc1F  activity vs control (enzyme activity, inhibitor; 0.1 µM): 109%
COc1cc2ncnc(Nc3ccc(Oc4ccccc4)c(C)c3C)c2cc1OC  inhibition (enzyme activity, inhibitor; 1 µM): 3%
C[C@@H](c1cccc(C#N)c1)n1cc(Cl)cc(C(N)=O)c1=N  remaining binding (cell-free assay, competition with immobilised ligand; 1 µM): 96%
Cc1ccc(C(=O)NCc2ccsc2)cc1C#Cc1cn(C(C)C)c2ncnc(N)c12  activity vs control (enzyme activity, inhibitor; 1 µM): 28%
N#Cc1ccc(Nc2ccc3[nH]c(=O)[nH]c3c2)c(Cl)c1  remaining binding (cell-free assay, competition with immobilised ligand; 1 µM): 98%
O=C(Nc1cnn(-c2csc(C(=O)NC3COC3)c2)c1)Nc1c(F)cccc1Cl  remaining activity (enzyme activity, inhibitor; 5 µM): 98.1%
CNC(=O)c1cc2c(Oc3ccc(NC(=O)C4(C(=O)Nc5ccc(F)cc5)CC4)cc3)ccnc2cc1OC  inhibition (enzyme activity, inhibitor, radiometric; 1 µM): 83%
C[S+]([O-])c1ccc(-c2nc(-c3ccncc3)c(-c3ccc(F)cc3)[nH]2)cc1 (centres unmarked)  remaining signal (cell-free assay; 0.5 µM): 91.1%
Cc1[nH]c(/C=C2\C(=O)Nc3ccc(F)cc32)c(C)c1C(=O)N[C@H]1CCN(C(=O)N(C)C)C1  remaining activity (enzyme activity, inhibitor; 1 µM): 101%
O=C(N[C@H]1CCCCC/C=C\C2C[C@@]2(C(=O)O)NC(=O)[C@@H]2C[C@@H](Oc3ccncc3)CN2C1=O)OC1CCCC1 (some centres unmarked)  remaining binding (cell-free assay, competition with immobilised ligand; 1 µM): 100%
Oc1cccc(-c2nc(N3CCOCC3)c3oc4ncccc4c3n2)c1  remaining activity (enzyme activity, inhibitor; 10 µM): 86%
CNCc1ccc(-c2cc(-c3nc(-c4ccc(S(=O)(=O)C(C)C)cc4)cnc3N)on2)cc1  inhibition (enzyme activity, inhibitor; 0.4 µM): 0%
FC(F)c1nc2ccccc2n1-c1nc(N2CCOCC2)nc(N2CCOCC2)n1  remaining activity (enzyme activity, inhibitor; 10 µM): 105%
CC(=O)Nc1c(C(C)=O)c(=O)n(C)c2nc(-c3ccc(Cl)cc3Cl)c(-c3ccc(Cl)cc3)cc12  remaining binding (cell-free assay, competition with immobilised ligand; 1 µM): 100%
CCCOc1ccc(OC)c(F)c1C(=O)c1ccc(C(=O)N[C@@H]2CNC[C@H]2NC(=O)c2ccc3[nH]ncc3c2)cc1  remaining activity (enzyme activity, inhibitor; 10 µM): 79%
COc1ccc(COc2ccc(Cc3cnc(N)nc3N)cc2OC)cc1  remaining signal (cell-free assay; 0.5 µM): 90.5%
CC(C)(C)c1nc(-c2cccc(NS(=O)(=O)c3c(F)cccc3F)c2F)c(-c2ccnc(N)n2)s1  remaining activity (enzyme activity, inhibitor, radiometric; 1 µM): 97%
N#CCCc1ccc2c(c1)-c1[nH]c3ccc([N+](=O)[O-])cc3c1CC(=O)N2  remaining signal (cell-free assay; 0.5 µM): 82.2%
Cc1cc(NC(=O)c2cccc(S(F)(F)(F)(F)F)c2)cc(-n2ccn3nc(-c4cccnc4)cc23)c1  remaining binding (cell-free assay, competition with immobilised ligand; 1 µM): 100%
O=C(Nc1cnn(-c2csc(C(=O)NC3COC3)c2)c1)Nc1ccccc1Cl  remaining activity (enzyme activity, inhibitor; 5 µM): 97.8%
CN(C)CC#Cc1ccc(OCCCc2sc(N3CCc4cccc(C(=O)Nc5nc6ccccc6s5)c4C3)nc2C(=O)O)c(F)c1  remaining binding (cell-free assay, competition with immobilised ligand; 1 µM): 100%
COc1cc(Cl)c(C(=O)N[C@@H](CN[C@H]2CC[C@@H](N)CC2)Cc2ccc(C#N)cc2)cc1-c1ccc(CN[C@H](C)c2ccc(C)cc2)o1  remaining activity (enzyme activity, inhibitor; 1 µM): 91%
c1ccc(N2CCN(Cc3nc4ccccc4[nH]3)CC2)nc1  remaining binding (cell-free assay, competition with immobilised ligand; 1 µM): 100%
CCOc1cc(-c2nncn2C)ccc1Nc1ncc2cc(C)nc(NCC(C)(C)C)c2n1  inhibition (enzyme activity, inhibitor, FRET; 1 µM): < 15%
CCCS(=O)(=O)Nc1ccc(F)c(C(=O)c2c[nH]c3ncc(-c4ccc(Cl)cc4)cc23)c1F  inhibition (enzyme activity, inhibitor; 1 µM): < 20%
Cc1ccc(Nc2nccc(N(C)c3ccc4c(C)n(C)nc4c3)n2)cc1S(N)(=O)=O  remaining signal (cell-free assay; 0.5 µM): 93.8%
COc1cccc2c(NCc3ccccc3)nc(-n3c(N)nc4ccccc43)nc12  inhibition (target engagement in cells, inhibitor, chemoproteomics; 20 mM): -8.8%
